Values after ≈ are worked out from the molar mass of the structure shown. Active and inactive are the calls of the source. No cut-off for these calls is given here.
Columns and labels:
Staphylococcus aureus [1] = experiment: Antibacterial activity against methicillin-resistant Staphylococcus aureus 2884 isolate at 5 ug by disc diffusion method; assay type: functional; conditions: read-out: IZ
How it was run: (§1)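 Disk diffusion on 100-mm Mueller-Hinton agar plates inoculated with a 0.5 McFarland suspension. Disks: oxacillin 5 μg, cefoxitin 30 μg, ceftobiprole 30 μg, amoxicillin-clavulanic acid 20/10 μg, ofloxacin 5 μg, imipenem 10 μg. Inhibition zone diameters were read per CLSI and CASFM guidelines.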

Staphylococcus aureus [2] = experiment: Antibacterial activity against methicillin-resistant Staphylococcus aureus 2884 isolate at 30 ug by disc diffusion method; assay type: functional, organism-based; how it was run: as §1
Staphylococcus aureus [3] = experiment: Antibacterial activity against oxacillin-dependent methicillin-resistant Staphylococcus aureus 2884D isolate at 5 ug by disc diffusion method; assay type: functional, organism-based; how it was run: as §1
Staphylococcus aureus [4] = experiment: Antibacterial activity against methicillin-resistant Staphylococcus aureus 2884; assay type: functional
Staphylococcus aureus [5] = experiment: Antibacterial activity against methicillin-resistant Staphylococcus aureus 2884 isolate by disc diffusion method; assay type: functional; how it was run: as §1
Staphylococcus aureus [6] = experiment: Induction of blaR1 gene expression in oxacillin-dependent methicillin-resistant Staphylococcus aureus 2884D isolate by RT-PCR; assay type: functional, organism-based
How it was run: (§2)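 TaqMan real-time RT-PCR on RNA from exponential-phase cells grown with or without 0.5 μg/ml oxacillin; the dependent strain was also grown on blood agar without oxacillin. Each reaction used 25 ng total RNA, 500 nM primers and 100 nM probe. Cycling: 48°C 30 min, 95°C 10 min, then 40 × (95°C 15 s, 60°C 1 min). Quantified by C_T against a standard curve, expressed relative to 16S; triplicate runs.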

Staphylococcus aureus [7] = experiment: Effect on blaZ gene expression in oxacillin-dependent methicillin-resistant Staphylococcus aureus 2884D isolate at 0.5 ug/ml by RT-PCR; assay type: functional, organism-based; how it was run: as §2
Staphylococcus aureus [8] = experiment: Decrease in PBP2 gene expression in oxacillin-dependent methicillin-resistant Staphylococcus aureus 2884D isolate by RT-PCR; assay type: functional, organism-based; how it was run: as §2
Staphylococcus aureus [9] = experiment: Induction of blaR1 gene expression in methicillin-resistant Staphylococcus aureus 2884 isolate by RT-PCR; assay type: functional, organism-based; how it was run: as §2
Staphylococcus aureus [10] = experiment: Induction of blaI mRNA expression in methicillin-resistant Staphylococcus aureus 2884 isolate by RT-PCR; assay type: functional, organism-based; how it was run: as §2
Staphylococcus aureus [11] = experiment: Antibacterial activity against oxacillin-dependent methicillin-resistant Staphylococcus aureus 2884D isolate assessed as decrease in log bacterial count at >= 256 ug/ml; assay type: functional
Staphylococcus aureus [12] = experiment: Antibacterial activity against oxacillin-dependent methicillin-resistant Staphylococcus aureus 2884D isolate; assay type: functional
Staphylococcus aureus [13] = experiment: Induction of blaI mRNA expression in oxacillin-dependent methicillin-resistant Staphylococcus aureus 2884D isolate by RT-PCR; assay type: functional, organism-based; how it was run: as §2
Staphylococcus aureus [14] = experiment: Effect on blaZ gene expression in oxacillin-dependent methicillin-resistant Staphylococcus aureus 2884D isolate at 0.5 ug/ml in presence of blood agar by RT-PCR; assay type: functional, organism-based; how it was run: as §2
Staphylococcus aureus [15] = experiment: Effect on vraSR gene expression in oxacillin-dependent methicillin-resistant Staphylococcus aureus 2884D isolate in presence of blood agar by RT-PCR; assay type: functional, organism-based; how it was run: as §2
Staphylococcus aureus [16] = experiment: Antibacterial activity against methicillin-resistant Staphylococcus aureus 2884 isolate assessed as decrease in log bacterial count at 1 ug/ml; assay type: functional

CC1COc2c(N3CCN(C)CC3)c(F)cc3c(=O)c(C(=O)O)cn1c23 (stereo unspecified) [OFLOXACIN]
zone of inhibition at 5 µg/disc (Staphylococcus aureus [1]): 15 mm | Activity (Staphylococcus aureus [2]): inactive | Activity (Staphylococcus aureus [3]): inactive

CO[C@@]1(NC(=O)Cc2cccs2)C(=O)N2C(C(=O)O)=C(COC(N)=O)CS[C@@H]21 (single isomer, unassigned) [CEFOXITIN]
zone of inhibition at 5 µg/disc (Staphylococcus aureus [1]): 13 mm | MIC (Staphylococcus aureus [4]): 32 µg/mL (≈ 74.9 µM)

Nc1nc(/C(=N/O)C(=O)N[C@@H]2C(=O)N3C(C(=O)O)=C(/C=C4\CCN([C@@H]5CCNC5)C4=O)CS[C@H]23)ns1 [CEFTOBIPROLE]
inhibition zone (IZ) (Staphylococcus aureus [5]): 34 mm | MIC (Staphylococcus aureus [4]): 2 µg/mL (≈ 3.74 µM)

C[C@@H](O)[C@H]1C(=O)N2C(C(=O)O)=C(SCCNC=N)C[C@H]12 [IMIPENEM ANHYDROUS]
MIC (Staphylococcus aureus [4]): 8 µg/mL (≈ 26.7 µM)

Cc1onc(-c2ccccc2)c1C(=O)N[C@@H]1C(=O)N2[C@@H]1SC(C)(C)[C@@H]2C(=O)O [OXACILLIN]
Activity (Staphylococcus aureus [6]): Active | Activity (Staphylococcus aureus [7]): inactive | Activity (Staphylococcus aureus [8]): Active | Activity (Staphylococcus aureus [9]): inactive | zone of inhibition at 5 µg/disc (Staphylococcus aureus [1]): 15 mm | Activity (Staphylococcus aureus [10]): Active | MIC (Staphylococcus aureus [4]): 64 µg/mL (≈ 159 µM) | CFU/ml (Staphylococcus aureus [11]): 3 | MIC (Staphylococcus aureus [12]): ≥ 256 µg/mL | Activity (Staphylococcus aureus [13]): inactive | Activity (Staphylococcus aureus [14]): inactive | Activity (Staphylococcus aureus [15]): inactive | CFU/ml (Staphylococcus aureus [16]): 4
